In assay [1] the target is T1, Prothrombin (Homo sapiens, UniProt P00734). The assay can be described thus: Inhibition of thrombin at 100 uM.
The target of assay [2] is T2, Serine protease 1 (Homo sapiens, UniProt P07477). The assay is described as follows: In vitro inhibitory activity against trypsin at 100 uM.
Assay [3] concerns the target Coagulation factor X (Homo sapiens, UniProt P00742). The assay can be described thus: In vitro inhibition of coagulation factor Xa. Summed up: (§1)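 Enzyme was preincubated 1 h at room temperature with inhibitor across 14 concentrations (1 nM–100 μM final). A405 was read kinetically over 10 min at 37 °C. Percent inhibition came from the linear progress-curve slopes, typically in duplicate.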

In assay [4] the target is T3, Plasminogen (Homo sapiens, UniProt P00747). The assay can be described thus: Inhibition of plasmin at 100 uM.
T3 sequence (P00747 97-580 limits assumed): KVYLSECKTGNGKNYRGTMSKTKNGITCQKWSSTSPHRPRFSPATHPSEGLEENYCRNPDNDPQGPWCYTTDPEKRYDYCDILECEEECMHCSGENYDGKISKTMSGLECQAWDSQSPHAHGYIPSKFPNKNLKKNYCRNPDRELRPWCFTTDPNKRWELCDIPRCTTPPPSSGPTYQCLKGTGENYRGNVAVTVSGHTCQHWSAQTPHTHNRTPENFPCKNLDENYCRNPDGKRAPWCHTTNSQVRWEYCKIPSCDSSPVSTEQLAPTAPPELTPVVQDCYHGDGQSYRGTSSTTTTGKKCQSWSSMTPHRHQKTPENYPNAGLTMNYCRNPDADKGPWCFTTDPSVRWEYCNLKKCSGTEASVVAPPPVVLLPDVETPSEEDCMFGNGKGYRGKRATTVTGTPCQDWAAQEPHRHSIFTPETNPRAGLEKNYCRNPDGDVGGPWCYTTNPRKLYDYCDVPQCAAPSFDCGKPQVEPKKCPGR
T3 sequence (P00747 581-810 limits assumed): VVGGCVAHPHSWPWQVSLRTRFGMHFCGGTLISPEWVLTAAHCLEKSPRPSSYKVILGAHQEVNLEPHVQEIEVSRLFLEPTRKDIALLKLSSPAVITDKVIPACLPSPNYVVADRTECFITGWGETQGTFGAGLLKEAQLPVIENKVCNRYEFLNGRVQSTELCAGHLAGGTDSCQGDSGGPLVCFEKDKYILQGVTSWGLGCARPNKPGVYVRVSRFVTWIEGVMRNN
The target in assay [5] is T3, Plasminogen. The assay can be described thus: Compound was tested for in vitro inhibitory activity against plasmin at 100 uM.
Assay [6] concerns the target T1, Prothrombin. The assay can be described thus: Inhibition of thrombin. Summed up: as §1
Assay [7] deals with T2, Serine protease 1. The assay can be described thus: In vitro inhibitory activity against trypsin. Summed up: as §1

This passage reports inhibition and IC50 results from ChEMBL document CHEMBL1133480, “Rational design, synthesis, and biological activity of benzoxazinones as novel factor Xa inhibitors” (J Med Chem, 2000).

Structures are written as SMILES.

As usually defined, the inhibition is the drop in the measured response relative to a control, in per cent. A low value points to little suppression. Broadly, the IC50 is the concentration needed to halve the response being measured. Low readings indicate higher potency, high ones lower potency.

Chain of Coagulation factor X (P00742 41-179 limits assumed): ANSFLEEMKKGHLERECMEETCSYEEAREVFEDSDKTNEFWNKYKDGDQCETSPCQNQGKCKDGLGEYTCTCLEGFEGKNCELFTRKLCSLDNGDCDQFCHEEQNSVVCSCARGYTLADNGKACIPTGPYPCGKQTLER
Chain of Coagulation factor X (P00742 235-488 limits assumed): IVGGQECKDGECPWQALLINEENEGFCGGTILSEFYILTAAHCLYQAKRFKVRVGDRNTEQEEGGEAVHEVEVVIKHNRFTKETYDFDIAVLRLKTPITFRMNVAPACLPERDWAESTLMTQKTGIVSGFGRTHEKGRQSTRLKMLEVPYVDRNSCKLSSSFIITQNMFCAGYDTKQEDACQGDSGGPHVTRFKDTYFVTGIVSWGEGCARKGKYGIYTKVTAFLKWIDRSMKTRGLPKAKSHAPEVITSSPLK
T2 sequence (P07477 whole entry): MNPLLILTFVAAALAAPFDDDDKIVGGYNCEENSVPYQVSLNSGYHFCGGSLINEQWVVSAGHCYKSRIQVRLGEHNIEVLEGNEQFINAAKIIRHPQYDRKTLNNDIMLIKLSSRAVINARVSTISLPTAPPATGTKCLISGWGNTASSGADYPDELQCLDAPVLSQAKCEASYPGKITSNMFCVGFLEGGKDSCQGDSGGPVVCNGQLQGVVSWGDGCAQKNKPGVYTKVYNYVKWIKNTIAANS

With `COc1ccc(C2Oc3ccccc3N(CCCCCN3C(C)CCCC3C)C2=O)cc1` (configuration not stated), the inhibition is 29% in assay [1], 2.3% in assay [2] and 19% in assay [4]. This molecule displayed an IC50 in assay [3] of 4.9 µM.

In the case of `CC1CCCC(C)N1CCCCCN1C(=O)C(c2ccccc2)Oc2ccccc21` (configuration not stated), the inhibition came out at 19% in assay [1], 26% in assay [5] and 2.8% in assay [2]. Besides, the midpoint of inhibition in assay [3], the IC50, lay at 27 µM.

On to `CC1CCC(C)N1CCCCCN1C(=O)C(c2cccc(C(=N)N)c2)Oc2ccccc21` (configuration not stated), for which the results for the 50% inhibitory concentration (IC50) in assay [6], in assay [7] and in assay [3] were 0.91 µM, 0.76 µM and 0.048 µM, respectively. The same molecule returned an inhibition in assay [5] of 85%.

Take `CC1CCCC(C)N1CCCCCN1C(=O)C(c2ccc(Cl)c(Cl)c2)Oc2ccccc21` (configuration not stated): the inhibition is 47% in assay [1], 14% in assay [2] and 25% in assay [4]. In assay [3], it took 26 µM to reach half-maximal inhibition (IC50).

Regarding `CC1CCCC(C)N1CCCCCN1C(=O)C(c2ccc(C(=N)NO)cc2)Oc2ccccc21` (configuration not stated), the figures for the inhibition in assay [1], in assay [2] and in assay [4] were 18%, 8% and 10%, respectively. Moreover, in assay [3], the IC50 was found to be 66 µM.

On to `C/N=C(/N)c1cccc(C2Oc3ccccc3N(CCCCCN3C(C)CCCC3C)C2=O)c1` (configuration not stated), for which the inhibition in assay [1] stood at 68%; in assay [5], 32%; in assay [2], 32%.

For the molecule `N=C(N)c1cccc(C2Oc3ccccc3N(CCCCCN)C2=O)c1` (configuration not stated), the inhibition in assay [1] came to 60%; in assay [5], 64%. In addition, the half-maximal inhibitory concentration (IC50) was found to be 4.3 µM in assay [7] and 6.3 µM in assay [3].

Regarding `CC1CCCC(C)N1CCCCCN1C(=O)C(c2ccccc2Cl)Oc2ccccc21` (configuration not stated), the IC50 in assay [6] was 65 µM; in assay [7], 39 µM; in assay [3], 16 µM. Also, the inhibition in assay [4] is 23%.

With `CC1CCCC(C)N1CCCCCN1C(=O)C(c2ccc(Cl)cc2)Oc2ccccc21` (configuration not stated), the figures for the inhibition in assay [1], in assay [2] and in assay [4] were 38%, 46% and 30%, respectively. In addition, it took 23 µM to reach half-maximal inhibition in assay [3] (IC50).

`N=C(N)c1cccc(C2Oc3ccccc3N(CCCCCN3CCOCC3)C2=O)c1` (configuration not stated): the results for the IC50 in assay [6], in assay [7] and in assay [3] were 2.2 µM, 1.1 µM and 0.24 µM, respectively. Also, in assay [5], the inhibition was found to be 70%.

Take `Cc1ccc(C2Oc3ccccc3N(CCCCCN3C(C)CCCC3C)C2=O)cc1` (configuration not stated): the inhibition in assay [1] turned out to be 33%; in assay [2], 18%; in assay [4], 13%. In assay [3], this molecule registered an IC50 of 28 µM.

Turning to `CC1CCCC(C)N1CCCCCN1C(=O)C(c2cccc(C(=N)NO)c2)Oc2ccccc21` (configuration not stated), the results for the inhibition in assay [1], in assay [2] and in assay [4] were 19%, 21% and 11%, respectively. Moreover, in assay [3], inhibition was half-maximal at 5.6 µM (IC50).

On to `CC1CCCC(C)N1CCCCCN1C(=O)C(c2ccc(C(=N)N)cc2)Oc2ccccc21` (configuration not stated), for which the results for the IC50 in assay [6], in assay [7] and in assay [3] were 1.7 µM, 13 µM and 7.9 µM, respectively. Besides, the inhibition in assay [4] worked out at 80%.

With `CC1CCCC(C)N1CCCCCN1C(=O)C(c2ccc(C(=N)S)cc2)Oc2ccccc21` (configuration not stated), the inhibition in assay [1] came to 32%; in assay [2] it was 7.8%; in assay [4], 44%. Further, half-maximal inhibition in assay [3] (IC50) was put at 34 µM.

Consider `CC1CCCC(C)N1CCCCCN1C(=O)C(c2cccc(C(N)=NN3CCOCC3)c2)Oc2ccccc21` (configuration not stated), for which half-maximal inhibition in assay [3] (IC50) required 1.5 µM. In other words, the single-digit micromolar range.

With `CC(C)N(CCCCCN1C(=O)C(c2cccc(C(=N)N)c2)Oc2ccccc21)C(C)C` (configuration not stated), the IC50 in assay [6] was found to be 1.2 µM; in assay [7], 1.2 µM; in assay [3] it was 0.12 µM. For the same molecule, in assay [5], the inhibition amounted to 72%.

`CNC(=N)c1cccc(C2Oc3ccccc3N(CCCCCN3C(C)CCCC3C)C2=O)c1` (configuration not stated) registered an IC50 in assay [3] of 2.8 µM.

`CC1CCCC(C)N1CCCCCN1C(=O)C(c2cccc(C(=N)S)c2)Oc2ccccc21` (configuration not stated): the inhibition amounted to 20% in assay [1], 5.2% in assay [2] and 29% in assay [4].

In the case of `CC1CCCC(C)N1CCCCCN1C(=O)C(c2cccc(C(=N)NN3CCOCC3)c2)Oc2ccccc21` (configuration not stated), the inhibition in assay [1] was 15%; in assay [5], 0%; in assay [2] it was 58%.
